Measured values from ChEMBL document CHEMBL4513216, “Probing the Open Global Health Chemical Diversity Library for Multistage-Active Starting Points for Next-Generation Antimalarials” (ACS Infect Dis, 2020).

Test: Toxicity liver stage against HepG2, at 10uM
Type: cell-based
Parameters: test concentration 10 uM, cell line HepG2-A16-CD81EGFP
Details: human, HepG2-A16-CD81EGFP cells; read-out: INHIBITION
How it was run: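 Uninfected HepG2-A16-CD81EGFP cells, 3 × 10^3 per well, 1536-well, plated on prespotted compound at 10 μM final, parasite-free screening media added to match infected plates; puromycin 10 μM positive, DMSO 0.5% negative; run in parallel with 48 h PbLuc assay at 37 °C, 5% CO2; viability by CellTiter-Glo luminescence, normalized to controls.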

Row | SMILES | cytotoxicity at 10 µM [%]
1 | CN1CCN(c2ccncc2S(=O)(=O)N2CCCCC2)CC1 | -6.84
2 | Cc1nnc2n1CCN(C(C(N)=O)c1ccc(F)cc1)C2 (stereo unspecified) | -13.5
3 | CC(C)CNC(=O)Cn1ccc2ccccc21 | -43.4
4 | CC(C)Cc1nc(NC(=O)c2cccnc2)n[nH]1 | -1.18
5 | CC(=O)Nc1cccc2c1ccn2CC(=O)Nc1ncc[nH]1 | 5.83
6 | COCCN(Cc1ccoc1)S(=O)(=O)c1cccc(C(F)(F)F)c1 | 3.17
7 | Cc1ccsc1C(=O)N1CC(C(=O)N2CCOCC2)C2(CCOCC2)C1 (stereo unspecified) | 1.47
8 | CNC(=O)c1ccc(C2CN(c3cc(C)nc(N)n3)CCO2)nc1 (stereo unspecified) | 2.02
9 | CO[C@H]1CN(Cc2nc3ccccc3n2C)C[C@@]12CCCO2 | 4.32
10 | Cc1nc(CN2CCC2(CCCc2ccccn2)C(=O)N(C)C)co1 (stereo unspecified) | 11.4
11 | Cc1nc(C)c(C(=O)N2Cc3ccccc3OCC2Cn2ccnc2)o1 (stereo unspecified) | 7.92
12 | Fc1ccccc1Oc1nccnc1C1CCN(C2CCOCC2)CC1 | 13.9
13 | CNc1cc(C2CN(C(=O)c3cnn(C)c3)CCO2)nc(C)n1 (stereo unspecified) | -5.42
14 | NCc1cccc(-c2cccnc2C(=O)NCCN2CCOCC2)c1 | -1.29
15 | CN(C)S(=O)(=O)N1CCCC(c2ccncn2)C1 (stereo unspecified) | -15.3
16 | C=C(C)CN1CCN(Cc2cnc(OC)nc2)CC1 | 5.16
17 | Cc1noc(C2(C)CCCN(C(=O)c3cccnc3)C2)n1 (stereo unspecified) | -13.4
18 | O=C(c1cccnn1)N1C[C@@H]2CC[C@H](Oc3cccc(F)c3)[C@@H]2C1 | -13.6
19 | Cc1nc(Nc2cnccn2)cc(C2CCCN2C2CCOCC2)n1 (stereo unspecified) | -17.3
20 | COc1ccc(CN(C)[C@@H]2CN(C(=O)c3ccccc3)C[C@H]2O)cc1 | -2.64
21 | CCCn1cc(CN2CCCC2c2nccc(CN(C)C)n2)cn1 (stereo unspecified) | 19.7
22 | CC1(C(=O)N2CCOCC2)CN(Cc2ccccc2F)CCO1 (stereo unspecified) | 2.03
23 | CCn1cnnc1CCNC(=O)c1ccc(Br)cc1F | -29.7

Row | SMILES | cytotoxicity at 10 µM [%]
24 | CC(C)c1nnc(NC(=O)NCc2cccnc2NCCN(C)C)s1 | 3.92
25 | Cc1nn(C)c(C)c1NC(=O)CN1CCOC(CN(C)C)C1 (stereo unspecified) | -8.72
26 | CC(C)n1cnnc1CNC(=O)CCCOc1ccccc1Cl | -3.51
27 | CN(CC1COc2ccccc2O1)C(=O)C1=NN(C)C(=O)CC1 (stereo unspecified) | -52.2
28 | N#Cc1ccc(CN2CCN(Cc3ccncc3Cl)CC2=O)cc1 | 6.43
29 | COc1ccc(N(CCC(N)=O)C(=O)CSc2ccc(Cl)cc2)cc1 | -4.37
30 | O=C(Cn1ccc(=O)[nH]c1=O)Nc1ccccc1F | -0.691
31 | COCCCn1nnc(C2(NC(=O)c3ccccc3)CCCC2)n1 | 9.24
32 | CS(=O)(=O)NCCC(=O)N1CCCC1c1noc(C2CC2)n1 (stereo unspecified) | -10.4
33 | COCCNC(=O)Nc1ccc(C(=O)N2CCSCC2)cc1C | -2.13
34 | CCOC(=O)N1CCN(CC(=O)Nc2ccc(F)cc2Cl)CC1 | 6
35 | COc1ccc(S(=O)(=O)NC(=O)c2c(C)noc2C(C)C)cc1C | 0.495
36 | COc1ccc(CCN2CCOC(Cn3nc(C)nc3C)C2)cc1 (stereo unspecified) | 2.29
37 | O=C(NCc1ncc[nH]1)c1c(F)cccc1I | -6.78
38 | COCc1ccccc1C(=O)NS(=O)(=O)c1ccc2c(c1)CCC(=O)N2 | -1.74
39 | Cc1ccccc1OCCC(=O)N(C)Cc1c(C)noc1C | -8.73
40 | CSC(C)C(=O)N1CCN(CC(C)(C)O)CC1 (stereo unspecified) | -10.2
41 | N#Cc1ccc(NCC(O)c2ccco2)c(C(F)(F)F)c1 (stereo unspecified) | -31.7
42 | Cc1ccccc1C(C)NC(=O)c1ccc(=O)n(C)c1 (stereo unspecified) | 4.31
43 | CS(=O)(=O)CCS(=O)(=O)Cc1cc(Cl)c2c(c1)OCCCO2 | -0.0261
44 | Nc1cc2c(nn1)CCN(C(=O)c1csc(-c3cccs3)n1)C2 | -1.32
45 | Cc1nsc(N2CCN(C(=O)Nc3ccc4[nH]ccc4c3)CC2)n1 | 4.52
46 | Cc1nc(CNC(=O)C(C)(C)c2ccc(F)cc2)no1 | 6.08

Row | SMILES | cytotoxicity at 10 µM [%]
47 | O=C(NCCc1ccccc1)N1CCCCC1C1OCCO1 (stereo unspecified) | -45.2
48 | CCc1nnc2n1CCN(C(=O)c1ccc3c(c1)NC(=O)CO3)C2 | 1.24
49 | O=C(c1ccc[nH]1)N1CCc2ncc(Cn3cccn3)n2CC1 | -0.469
50 | Cn1ncc2c1C(COCC1CC1)CN(C(=O)c1ccoc1)C2 (stereo unspecified) | -2.18
51 | CCn1ncc2c1C(COC)N(C(=O)Cc1cccs1)CC2 (stereo unspecified) | -109
52 | O=C(Cc1ccco1)N1C[C@@H]2COC[C@]2(COCC2CCOCC2)C1 | -102
53 | O=C(c1cn[nH]c1)N1CCC2(CCCN(Cc3ccc(F)c(F)c3)C2)C1 (stereo unspecified) | 6.07
54 | CC(C)[C@H](Nc1cc(-c2ccncc2)nc2ccnn12)C(N)=O | 0.782
55 | CCn1cc(CN2CCCC2c2nc(C(C)C)no2)cc1C#N (stereo unspecified) | 1.44
56 | CCO[C@H]1C[C@@H](O)C12CCN(C1CCN(c3ccccc3)CC1)CC2 | 4.24
57 | Cc1cc(F)ccc1C(=O)N1CCN(C)C2(CCC(=O)N(C)CC2)C1 (stereo unspecified) | 4.78
58 | CCn1cc(CN2CCCC2c2nc(-c3ccccc3)no2)cc1C#N (stereo unspecified) | 0.165
59 | Cc1oncc1C(=O)N1CCC(O)(CN2CCOCC2)C(C)(C)C1 (stereo unspecified) | -5.26
60 | COc1cccc(CC2CN(C3CCC3)CCO2)c1 (stereo unspecified) | 0.388
61 | N#Cc1cccc(N2CCCC(CO)(CCOc3ccccc3)C2)n1 (stereo unspecified) | -47.2
62 | Cc1cccnc1N1CCC(c2nccn2Cc2cscn2)CC1 | -0.65
63 | Cc1nc2c(c(NCCc3nc4c(s3)CCCC4)n1)CCNCC2 | -7.33
64 | CCN(Cc1ccncc1)C1CCCN(Cc2ccc(F)cc2OC)C1 (stereo unspecified) | -3.73
65 | O=C(CCC1CCN(C2Cc3ccccc3C2)CC1)NCC1CCCO1 (stereo unspecified) | 7.36
66 | CCN(C)C[C@@H]1CN(C(=O)c2cc(C(F)(F)F)n[nH]2)C[C@@H]1CO | -12.1
67 | Cn1ncc(N2CCOC(CCNC(=O)CO)C2)cc1=O (stereo unspecified) | -8.58
68 | CN(Cc1csc(-c2ccccc2)n1)Cc1ncccc1C(=O)O | 6.03
69 | CCSCCNc1nc2c(s1)c(C)nn2C | -0.145

Row | SMILES | cytotoxicity at 10 µM [%]
70 | CCCc1nc(N[C@H]2COC[C@@H]2N2CCCC2)c2cnn(C)c2n1 | -6.56
71 | CCn1nc(C)c(C(C)NC(=O)c2cccc(NCC(=O)O)c2)c1C (stereo unspecified) | 3.04
72 | CNc1ncc(CN(C)C(=O)c2cccc(-n3cccn3)c2)cn1 | -2.38
73 | CCC(NS(=O)(=O)c1ccc(C(=O)NC2CC2)cc1)c1ccnn1C (stereo unspecified) | 9.65
74 | CCc1cccc(C)c1NC(=O)c1ccccc1N(C)S(C)(=O)=O | 17.8
75 | COc1cc(C(=O)O)cc(I)c1OCC(=O)NCCc1ccccc1 | -11.9
76 | COc1cccc([C@@H]2CN(C3CCCC3)C[C@H]2C(=O)O)c1 | -5.89
77 | CN(C(=O)c1ccccc1NCC(=O)O)C(C1CC1)C1CC1 | 1.73
78 | Cc1ccsc1-c1nccn1CCS(C)(=O)=O | 3.03
79 | Cc1nc(NC(=O)NC2CC(=O)N(C)C2)nn1C (stereo unspecified) | -12.2
80 | OC1(CN2CCCC2)COCCN(c2nccs2)C1 (stereo unspecified) | -7.64
81 | CC(C)=CCN1CCN(C(=O)COc2ccccc2)[C@H]2CS(=O)(=O)C[C@H]21 | -1.64
82 | Cc1csc(N2CCN(CC(=O)N3CCNC3=O)CC2C)n1 (stereo unspecified) | -12.4
83 | CCc1nc(C2CCCN2CC(=O)NCCc2ccsc2)no1 (stereo unspecified) | -2.81
84 | c1ncn(CC2CCCCN2Cc2cn3ccsc3n2)n1 (stereo unspecified) | -13.9
85 | N#CC1(C(=O)N2CCN(Cc3cscn3)CC2)CCCCC1 | -3.27
86 | CCc1noc(CN2CCCN(C(C)=O)CC2)n1 | -1.25
87 | CCn1cc(CN2CCCN(C(=O)c3ccc(C#N)cc3)CC2)cn1 | 1.8
88 | CCCc1nc(CN2CCCN(Cc3nccn3C)CC2)no1 | -3.33
89 | Cc1nc(C)n(CC2CN(CCCOc3ccc(F)cc3)CCO2)n1 (stereo unspecified) | -4.26
90 | OC(CNCCn1cccn1)c1ccc(Br)cc1 (stereo unspecified) | -19.9
91 | COc1ccccc1S(=O)(=O)Nc1ccc2c(C(=O)O)c[nH]c2c1 | -11.1
92 | CCOCC(O)CN1CCN(C(=O)Cc2ccccc2Cl)CC1 (stereo unspecified) | -1.19

Row | SMILES | cytotoxicity at 10 µM [%]
93 | NC(=O)c1cnn2c1NCC(CNCCc1ccco1)C2 (stereo unspecified) | 1.46
94 | CC(NC(=O)Nc1cc(F)ccc1N1CCCCC1)c1nncn1C (stereo unspecified) | -3.36
95 | Cn1cc(-c2nc(CNCCn3cccn3)cs2)cn1 | -13
96 | Cc1nc(C2CCNC2)nc2c1CCC(=O)N2CC(C)C (stereo unspecified) | 2.04
97 | O=C(NC1CC1)[C@@]12CCO[C@@H]1CCN(Cc1ccc3c(c1)OCO3)C2 | -2.87
98 | CCOC1COC2(CCN(Cc3cccc(C)n3)CC2)C1 (stereo unspecified) | 11.8
99 | O=C(Nc1cccnc1)[C@H]1CO[C@H]2CCN(c3ncc(F)cn3)C[C@H]2C1 | -12.8
100 | O=C([C@H]1CC[C@@H]2[C@@H](CCN2C2CCOCC2)O1)N1CCOCC1 | -0.824
101 | Cc1ccc(CN2CC[C@H]3C[C@H](C(=O)N(C)C)O[C@H]3C2)cc1 | 1.94
102 | CC(C)N(C)Cc1cc(=O)n2c(n1)CN(S(=O)(=O)C1CC1)CCC2 | 0.819
103 | COCCN1CCO[C@H]2CN(Cc3cccc(C)n3)C[C@H]21 | -116
104 | Cn1cc(-c2ncnc3c2CCN(CC2CCOC2)CC3)cn1 (stereo unspecified) | -112
105 | Cc1ccc(N2CCO[C@H]3CN(Cc4cnn(C)c4)C[C@H]32)nn1 | 3.86
106 | CC(C)N(C)Cc1cncc2c1CCN(C1CCOCC1)C2 | 5.88
107 | Cc1ccc(CN2CCn3c(COc4cccnc4)cnc3C2C)o1 (stereo unspecified) | -111
108 | CN(C)[C@@H]1CN(Cc2ccoc2)C[C@@H]2CCCO[C@@H]21 | 1.93
109 | COc1ncccc1C(=O)N1CCC2(CC1)CC(OC)CO2 (stereo unspecified) | -97
110 | COc1ccc(OC)c(C2CCN(C(=O)C3CCC(O)CC3)C2)c1 (stereo unspecified) | -1.65
111 | CC=C(C)C(=O)NS(=O)(=O)c1ccc(Cl)cn1 | 7.04
